Here are results for 14 molecules from ChEMBL document CHEMBL1122708, “Preparation and antibacterial activities of new 1,2,3-diazaborine derivatives and analogues” (1984).

The subject of test [1] is Escherichia coli. Description: Antibacterial activity againist Escherichia coli 120 infected NMRI mice after subcutaneous administration. Conditions: sc. The class given is functional. In outline: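 ED50 in NMRI mice infected intraperitoneally with E. coli 120; compound given subcutaneously immediately and 5 h after infection.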
The next test concerns Klebsiella pneumoniae. Nature of the test: Minimum inhibitory concentration of compound against Klebsiella pneumoniae delta 217. The class given is functional.
The next test has as its system Salmonella typhimurium. Description: Minimum inhibitory concentration of compound against Salmonella Typhimurium delta 119. Type of test: functional, Salmonella enterica subsp. enterica serovar Typhimurium. The note with it: Salmonella enterica.
Another test has as its system Klebsiella aerogenes. Nature of the test: Minimum inhibitory concentration of compound against Enterobacter aerogenes delta 220. Type of test: functional.
The next test deals with Proteus mirabilis. Nature of the test: Minimum inhibitory concentration against Proteus mirabilis delta 89. The class given is functional.
Test [2] has as its system Escherichia coli. Nature of the test: Minimum inhibitory concentration of compound against Escherichia coli delta 120. The class given is functional.
Test [3] deals with Neisseria gonorrhoeae. Description: Minimum inhibitory concentration of compound against Neisseria gonorrhoeae W2. The class given is functional. In outline: (§1)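 Agar dilution on Kellogg agar, 10⁶ colony forming units, incubated 20 h at 36 °C in 5% CO₂; MIC is the lowest concentration giving no visible growth.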
Test [4] has as its system Neisseria gonorrhoeae. Nature of the test: Minimum inhibitory concentration of compound against Neisseria gonorrhoeae AS 7720. Type of test: functional. The method in brief:
as §1

Test [5] has as its system Escherichia coli. Description: Antibacterial activity againist Escherichia coli 120 infected NMRI mice after peroral administration. The class given is functional. Conditions: po. The method in brief:
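ED50 in NMRI mice infected intraperitoneally with E. coli 120; compound given orally immediately and 5 h after infection.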

Structures are written as SMILES. In brackets after ≈: the same amount, converted by molar mass.

`Cc1ccc(S(=O)(=O)N2N=Cc3cc(N4CCCC4)ccc3B2O)cc1` showed a median effective dose (ED50) in the test on Escherichia coli [1] of over 300 mg/kg. Also, the MIC with Klebsiella pneumoniae, with Salmonella typhimurium, against Klebsiella aerogenes, against Proteus mirabilis and with Escherichia coli [2] was over 50 µg/mL throughout.
`Cc1ccc(S(=O)(=O)N2N=Cc3sc(C)cc3B2O)c(Cl)c1`: the minimal inhibitory concentration (MIC) with Neisseria gonorrhoeae [3] was 1 µg/mL (≈ 2.82 µM); with Klebsiella pneumoniae, 1.56 µg/mL (≈ 4.4 µM); in the test on Neisseria gonorrhoeae [4] it was 0.5 µg/mL (≈ 1.41 µM); with Salmonella typhimurium, 12.5 µg/mL (≈ 35.2 µM); against Klebsiella aerogenes, 50 µg/mL (≈ 141 µM); in the test with Proteus mirabilis, 1.56 µg/mL (≈ 4.4 µM). Further, 50 µg/mL (≈ 141 µM) was the least that counted as inhibitory against Escherichia coli [2] (MIC). The ED50 in the test with Escherichia coli [5] worked out at 32 mg/kg.
Take `Cc1cc2c(s1)C=NN(S(=O)(=O)c1ccccc1C)B2O`: the minimum inhibitory concentration (MIC) worked out at 0.5 µg/mL (≈ 1.56 µM) against Neisseria gonorrhoeae [3]; 0.78 µg/mL (≈ 2.44 µM) against Klebsiella pneumoniae; 0.5 µg/mL (≈ 1.56 µM) with Neisseria gonorrhoeae [4]; 6.25 µg/mL (≈ 19.5 µM) in the test with Salmonella typhimurium; 50 µg/mL (≈ 156 µM) against Klebsiella aerogenes; 1.56 µg/mL (≈ 4.87 µM) against Proteus mirabilis. The molecule further displayed a minimal inhibitory concentration (MIC) in the test on Escherichia coli [2] of 25 µg/mL (≈ 78.1 µM). In the test with Escherichia coli [5], this molecule came in with an ED50 of 50 mg/kg.
Turning to `CCCS(=O)(=O)N1N=Cc2cc(CC)sc2B1O`, the MIC against Neisseria gonorrhoeae [3] was found to be 0.5 µg/mL (≈ 1.75 µM); against Klebsiella pneumoniae, 0.31 µg/mL (≈ 1.08 µM); against Neisseria gonorrhoeae [4], 0.5 µg/mL (≈ 1.75 µM); against Salmonella typhimurium it was 0.31 µg/mL (≈ 1.08 µM); against Klebsiella aerogenes, 5 µg/mL (≈ 17.5 µM); in the test with Proteus mirabilis, 1.25 µg/mL (≈ 4.37 µM). For the same molecule, the MIC against Escherichia coli [2] came to 2.5 µg/mL (≈ 8.74 µM). For the same molecule, the 50% effect level in the test with Escherichia coli [5] (ED50) was put at a dose of 4 mg/kg.
With `O=S(=O)(c1ccccc1)N1N=Cc2ccc(O)cc2B1O`, the MIC in the test on Neisseria gonorrhoeae [3] is over 8 µg/mL; in the test with Klebsiella pneumoniae it was 50 µg/mL (≈ 165 µM); against Neisseria gonorrhoeae [4], over 8 µg/mL; in the test on Salmonella typhimurium, 12.5 µg/mL (≈ 41.4 µM); with Klebsiella aerogenes, over 50 µg/mL; against Proteus mirabilis, 50 µg/mL (≈ 165 µM). The minimum inhibitory concentration (MIC) against Escherichia coli [2] stood at 50 µg/mL (≈ 165 µM). Besides, in the test on Escherichia coli [5], it took a dose of 100 mg/kg to reach the 50% effect level (ED50).
Turning to `Cc1ccc(S(=O)(=O)N2N=Cc3oc(Br)cc3B2O)cc1`, the MIC stood at 8 µg/mL (≈ 21.7 µM) against Neisseria gonorrhoeae [3]; 3.12 µg/mL (≈ 8.46 µM) with Klebsiella pneumoniae; 2 µg/mL (≈ 5.42 µM) in the test with Neisseria gonorrhoeae [4]; 3.12 µg/mL (≈ 8.46 µM) against Salmonella typhimurium; 25 µg/mL (≈ 67.7 µM) with Klebsiella aerogenes; 3.12 µg/mL (≈ 8.46 µM) against Proteus mirabilis. Besides, in the test on Escherichia coli [2], 12.5 µg/mL (≈ 33.9 µM) was the least that counted as inhibitory (MIC). The same molecule gave an ED50 in the test with Escherichia coli [5] of about 30 mg/kg.
Consider `Cc1ccc(S(=O)(=O)N2N=Cc3c(F)cccc3B2O)cc1`, for which the MIC is 8 µg/mL (≈ 25.1 µM) with Neisseria gonorrhoeae [3]; 25 µg/mL (≈ 78.6 µM) in the test on Klebsiella pneumoniae; 2 µg/mL (≈ 6.29 µM) in the test with Neisseria gonorrhoeae [4]; 25 µg/mL (≈ 78.6 µM) in the test with Salmonella typhimurium; over 50 µg/mL with Klebsiella aerogenes; 3.12 µg/mL (≈ 9.81 µM) against Proteus mirabilis. This molecule also showed a minimum inhibitory concentration (MIC) in the test on Escherichia coli [2] of over 50 µg/mL. In the test with Escherichia coli [5], this molecule showed an ED50 of 5 mg/kg.
Turning to `O=S(=O)(c1cc(Cl)c(Cl)cc1Cl)N1N=Cc2oc(Br)cc2B1O`, the minimal inhibitory concentration (MIC) with Neisseria gonorrhoeae [3] is 2 µg/mL (≈ 4.36 µM); against Klebsiella pneumoniae, 50 µg/mL (≈ 109 µM); with Neisseria gonorrhoeae [4] it was 0.5 µg/mL (≈ 1.09 µM); against Salmonella typhimurium, 50 µg/mL (≈ 109 µM); against Klebsiella aerogenes, over 50 µg/mL; against Proteus mirabilis, 6.25 µg/mL (≈ 13.6 µM). The MIC against Escherichia coli [2] is over 50 µg/mL. In addition, the ED50 in the test on Escherichia coli [5] is over 300 mg/kg.
On to `Cc1cc(C)c(S(=O)(=O)N2N=Cc3sc(Br)cc3B2O)c(C)c1`, for which the MIC in the test with Neisseria gonorrhoeae [3] was 2 µg/mL (≈ 4.84 µM); in the test on Klebsiella pneumoniae, 25 µg/mL (≈ 60.5 µM); with Neisseria gonorrhoeae [4], 1 µg/mL (≈ 2.42 µM); in the test on Salmonella typhimurium, over 50 µg/mL; in the test on Klebsiella aerogenes it was over 50 µg/mL; in the test with Proteus mirabilis it was 2.5 µg/mL (≈ 6.05 µM). For the same molecule, the MIC against Escherichia coli [2] is over 50 µg/mL. This molecule returned an ED50 in the test with Escherichia coli [5] of over 600 mg/kg.
Regarding `CN(C)S(=O)(=O)N1N=Cc2ccccc2B1O`, the minimal inhibitory concentration (MIC) with Neisseria gonorrhoeae [3] is over 8 µg/mL; against Klebsiella pneumoniae, 12.5 µg/mL (≈ 49.4 µM); against Neisseria gonorrhoeae [4], over 8 µg/mL; in the test with Salmonella typhimurium, 50 µg/mL (≈ 198 µM); against Klebsiella aerogenes it was over 50 µg/mL; with Proteus mirabilis, 50 µg/mL (≈ 198 µM). This molecule also yielded an MIC with Escherichia coli [2] of over 50 µg/mL. In the test on Escherichia coli [5], this molecule came in with a median effective dose (ED50) of 57 mg/kg.
With `Cc1cc2c(s1)B(O)N(S(=O)(=O)CC(C)C)N=C2`, the minimal inhibitory concentration (MIC) amounted to 1 µg/mL (≈ 3.49 µM) against Neisseria gonorrhoeae [3]; 0.78 µg/mL (≈ 2.73 µM) against Klebsiella pneumoniae; 1 µg/mL (≈ 3.49 µM) in the test on Neisseria gonorrhoeae [4]; 1.56 µg/mL (≈ 5.45 µM) in the test with Salmonella typhimurium; 6.25 µg/mL (≈ 21.8 µM) against Klebsiella aerogenes; 1.56 µg/mL (≈ 5.45 µM) in the test on Proteus mirabilis. Moreover, 6.25 µg/mL (≈ 21.8 µM) was the least that counted as inhibitory in the test with Escherichia coli [2] (MIC). This molecule also had an ED50 in the test with Escherichia coli [5] of 5 mg/kg.
Consider `CCc1cc2c(s1)C=NN(S(=O)(=O)c1ccccc1Cl)B2O`, for which the minimal inhibitory concentration (MIC) in the test with Neisseria gonorrhoeae [3] was 1 µg/mL (≈ 2.82 µM); against Klebsiella pneumoniae it was 0.31 µg/mL (≈ 0.874 µM); with Neisseria gonorrhoeae [4] it was 0.5 µg/mL (≈ 1.41 µM); in the test with Salmonella typhimurium, 0.78 µg/mL (≈ 2.2 µM); in the test with Klebsiella aerogenes, 12.5 µg/mL (≈ 35.2 µM); against Proteus mirabilis, 0.39 µg/mL (≈ 1.1 µM). Further, inhibition of growth against Escherichia coli [2] (MIC) required 3.12 µg/mL (≈ 8.8 µM). The same molecule yielded a median effective dose (ED50) in the test on Escherichia coli [5] of 49 mg/kg.
Regarding `Cc1ccc2c(c1)C=NN(S(=O)(=O)c1ccc(N)cc1Cl)B2O`, the minimal inhibitory concentration (MIC) was 1 µg/mL (≈ 2.86 µM) in the test with Neisseria gonorrhoeae [3]; 0.78 µg/mL (≈ 2.23 µM) in the test with Klebsiella pneumoniae; 1 µg/mL (≈ 2.86 µM) against Neisseria gonorrhoeae [4]; 3.12 µg/mL (≈ 8.92 µM) against Salmonella typhimurium; 10 µg/mL (≈ 28.6 µM) in the test on Klebsiella aerogenes; 0.39 µg/mL (≈ 1.12 µM) in the test on Proteus mirabilis. In the test on Escherichia coli [2], the lowest concentration to inhibit growth (MIC) was 10 µg/mL (≈ 28.6 µM). This molecule also came in with an ED50 in the test on Escherichia coli [5] of 14 mg/kg.
`Cc1ccccc1S(=O)(=O)N1N=Cc2sc(Br)cc2B1O`: the MIC worked out at 0.5 µg/mL (≈ 1.3 µM) against Neisseria gonorrhoeae [3]; 3.12 µg/mL (≈ 8.1 µM) in the test with Klebsiella pneumoniae; 0.5 µg/mL (≈ 1.3 µM) with Neisseria gonorrhoeae [4]; 6.25 µg/mL (≈ 16.2 µM) against Salmonella typhimurium; 50 µg/mL (≈ 130 µM) in the test with Klebsiella aerogenes; 1.56 µg/mL (≈ 4.05 µM) with Proteus mirabilis. In the test with Escherichia coli [2], this molecule displayed a minimal inhibitory concentration (MIC) of 25 µg/mL (≈ 64.9 µM). This molecule also had a 50% effective dose (ED50) with Escherichia coli [5] of 57 mg/kg.
